A1 inh = inhibitors of the anti-apoptotic protein A1, read as caspase activation; caspase activation, % (test concentration not listed); hit rate 0.066% among 330,000; MEF A1-2A-BIM cells, Caspase-Glo 3/7 luminescence, 3 h; percent of clofoctol response, vehicle zero;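 active = over half of replicate activation scores above 10%, or exactly half above 10 with the replicate mean above 10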
sPLA2-III inh = Blocks human group III sPLA2 activity; inhibition, % at 12.2 µM; hit rate 0.56% among 370,000; Q9NZ20; QFRET BODIPY PC-A2 liposome hydrolysis, fluorescence;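 active = inhibition above mean plus 3 SD of compounds lying within the high and low control bounds, cut at about 19% in these data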;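 also: 0% = median of test compound wells and 100% = no enzyme DMSO wells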
NTR1 agonist = activates human neurotensin receptor 1; P30989; NTR1-U2OS beta-arrestin-GFP spot imaging, agonist mode; activation, % at 20 µM; hit rate 0.17% among 330,000;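 active = activation at or above 40% of the spot to cytoplasm intensity ratio, with at least 20 cells analyzed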;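 also: 0% = DMSO without peptide and 100% = 100 nM NTR1 peptide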
MC4R antagonist = antagonists of human melanocortin 4 receptor (MC4R); P32245; MC4R-expressing cells, MTII-stimulated cAMP, LANCE TR-FRET; inhibition, % at 6.5 µM; hit rate 0.48% among 360,000; AID 540295;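 active = inhibition above its plate's cutoff, the mean of tested wells on that plate plus 3 SD, cut at about 29% in these data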;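 also: 0% = Melanotan II alone and 100% = Melanotan II plus saturating MCL0020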
Target sequence (P32245 whole entry, looked up): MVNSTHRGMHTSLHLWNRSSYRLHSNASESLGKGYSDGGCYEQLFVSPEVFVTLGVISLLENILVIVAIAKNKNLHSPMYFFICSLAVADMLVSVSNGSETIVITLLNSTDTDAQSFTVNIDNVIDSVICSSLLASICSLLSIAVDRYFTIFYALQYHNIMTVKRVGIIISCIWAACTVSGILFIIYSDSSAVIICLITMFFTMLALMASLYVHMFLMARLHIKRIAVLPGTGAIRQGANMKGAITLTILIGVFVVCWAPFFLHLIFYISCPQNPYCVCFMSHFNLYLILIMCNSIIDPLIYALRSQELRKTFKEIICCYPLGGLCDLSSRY
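Test system: U2OS cells stably expressing human melanocortin 4 receptor (MC4R); also added: Melanotan II challenge; compound: 6.5 µM single dose; timing: 30-min compound preincubation, 1-h Melanotan II challenge, 1-h detection, room temperature; signal: Eu-cAMP/anti-cAMP TR-FRET, emission 671 nm; repeats: one well per compound, no replicates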
Exocytosis inh = blocks lytic granule exocytosis | TALL-104 LAMP-1 surface exposure, flow cytometry; cells stimulated with thapsigargin and PMA | hit rate 0.66% among 360,000 | inhibition, % at 10 µM;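 active = inhibition above about 55%, limit read from the data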
MC4R barr agon = agonists of human melanocortin 4 receptor (MC4R) beta-arrestin | AID 540308 | U2OS MC4R beta-arrestin complementation, luminescence; percent of melanotan II response, DMSO zero | hit rate 0.98% among 360,000 | activation, % at 8.9 µM | P32245;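 active = activation above a per-plate cutoff, the mean activation of sample wells on that plate plus 3 SD, cut at about 8% in these data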
Granule exo CP1 = lytic granule exocytosis inhibition | TALL-104 cells, LAMP-1 externalization, flow cytometry; stimulated with PMA plus thapsigargin | inhibition, % at 10 µM | shares compounds with Exocytosis inh | AID 651954 | hit rate 11% among 1,500; in the data active = inhibition above about 60%;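 also: 0% = stimulated vehicle wells and 100% = unstimulated wells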
Numbers without * were called inactive. Most compounds without a hit are left out; they make up all but 2.5% or so of the library.

For CCOC(=O)[C@]12CCCC3=C1N(CCC3)C(=O)[C@@H](CC(=O)NCc1ccc(OC)c(OC)c1)C2 the results were sPLA2-III inh 5.6.
For O=C(NCc1ccc(C(=O)N2CCOCC2)cc1)c1cccc(Br)c1 the results were sPLA2-III inh 0.0.
For COC(=O)C1CN(Cc2ccc(C)cc2)CCS(=O)(=O)N1Cc1cn(Cc2ccc(C)cc2)nn1 (stereo unspecified) the results were sPLA2-III inh -10.0.
For CCCCCN1CCCCC(NC(=O)c2cccc(F)c2)C1=O (stereo unspecified) the results were sPLA2-III inh -2.5.
`CN(C)S(=O)(=O)c1cccc(NC(=O)c2ccc(COc3ccccc3)cc2)c1` gave A1 inh -1.9, sPLA2-III inh -17.6, NTR1 agonist 14.4, MC4R antagonist 11.4, Exocytosis inh 58.1*, MC4R barr agon 1.2 and Granule exo CP1 10.0.
`O=C(CN1CCN(c2nc(-c3ccccc3)cs2)CC1)Nc1ccc(Cl)c(Cl)c1` gave sPLA2-III inh -7.2.
For CC(C)c1ccc(NC(=O)[C@H](NC(=O)[C@@H]2Cc3ccccc3CN2)c2ccccc2)cc1 the results were A1 inh 0.9, sPLA2-III inh -19.6, NTR1 agonist 4.8, MC4R antagonist 7.2, Exocytosis inh 59.4*, MC4R barr agon 3.7 and Granule exo CP1 -10.0.
Screening CC1=C(C(=O)N2CCCCCC2)CC(CC(=O)NCc2cccc3ccccc23)C(=O)N1CCC1=CCCCC1 (stereo unspecified) returned sPLA2-III inh -12.1, Exocytosis inh 58.1* and Granule exo CP1 -5.9.
For Oc1ccccc1Nc1nc(NCc2ccccc2)c2ccccc2n1 the results were A1 inh 0.6, sPLA2-III inh -15.1, NTR1 agonist 17.9, MC4R antagonist 0.0, Exocytosis inh 67.8*, MC4R barr agon 4.2 and Granule exo CP1 66.2*.
For O=C(O)c1cccc(N2C(=O)C=CC2=O)c1 the results were sPLA2-III inh -3.2, MC4R antagonist -1.7, Exocytosis inh 0.5 and MC4R barr agon 1.5.
`CC(C)(C)c1ccc(C(=O)Nc2ccc([N+](=O)[O-])cn2)cc1` gave A1 inh -2.2, sPLA2-III inh 1.0, NTR1 agonist -0.4, MC4R antagonist 7.6, Exocytosis inh -3.0 and MC4R barr agon -2.4.
Screening Fc1ccc(-c2n[nH]c(=S)n2N=Cc2cccc(OCc3ccccc3)c2)cc1 returned sPLA2-III inh -12.1.
For O=C(Nc1ccc(CSc2ccccc2)cc1)c1ccccc1 the results were A1 inh -8.0, sPLA2-III inh 5.3, NTR1 agonist -1.1, MC4R antagonist 5.3, Exocytosis inh 1.6 and MC4R barr agon -1.8.
CCOc1ccc(C2Nc3cccc4cccc(c34)N2)cc1OC was read as A1 inh 0.0, sPLA2-III inh -5.8, NTR1 agonist 0.4, MC4R antagonist -2.9, Exocytosis inh 55.5*, MC4R barr agon -3.7 and Granule exo CP1 -9.2.
For COc1cc(/C=C/C(=O)NNC(=O)c2cccc(S(=O)(=O)N(C)C)c2)cc(OC)c1OC the results were sPLA2-III inh -1.8, NTR1 agonist 0.5, MC4R antagonist 15.1, Exocytosis inh 1.6 and MC4R barr agon 1.5.
For CCOC(=O)c1sc(N)nc1C(F)(F)F the results were sPLA2-III inh 5.7, MC4R antagonist 3.8, Exocytosis inh 4.7 and MC4R barr agon -1.7.
`Cc1[nH]c2ccccc2c1/C=N/Nc1nc(Nc2ccccc2)nc(N2CCOCC2)n1` gave A1 inh 0.6, sPLA2-III inh -17.8, NTR1 agonist 22.3, MC4R antagonist 14.7, Exocytosis inh 5.0 and MC4R barr agon 1.7.
COc1ccc(N(C)S(=O)(=O)c2cccc(C(=O)Nc3ccc4c(c3)OCCO4)c2)cc1 was read as A1 inh 0.0, sPLA2-III inh 0.0, NTR1 agonist 1.8, MC4R antagonist 4.3, Exocytosis inh 89.8*, MC4R barr agon -0.4 and Granule exo CP1 -3.1.
`CNC[C@H]1Oc2c(NS(=O)(=O)c3cccs3)cccc2C(=O)N([C@H](C)CO)C[C@@H]1C` gave A1 inh 0.5, sPLA2-III inh 2.7, NTR1 agonist -0.1, MC4R antagonist 7.7, Exocytosis inh 77.2*, MC4R barr agon -0.4 and Granule exo CP1 -3.3.
`COc1ccc(NC(=O)Nc2c(O)ccc3ccccc23)cc1` gave A1 inh 0.4, sPLA2-III inh -22.7, NTR1 agonist -0.3, MC4R antagonist 6.8, Exocytosis inh 87.3*, MC4R barr agon 1.9 and Granule exo CP1 -3.8.
CC(C)(C)OC(=O)N[C@@H](Cc1ccccc1)c1nnc(S(=O)(=O)Cc2cccc(F)c2)o1 was read as A1 inh 3.1 and NTR1 agonist 10.4.
COc1cc2c(cc1OC)C(c1ccccc1N)=NCC2 was read as A1 inh 0.5, sPLA2-III inh -5.1, NTR1 agonist 0.4, MC4R antagonist 3.0, Exocytosis inh -4.4 and MC4R barr agon -0.6.
For NC(=O)SCC(=O)Nc1ccc(Cl)cc1 the results were A1 inh 0.3, sPLA2-III inh -2.9, NTR1 agonist 3.7, MC4R antagonist 1.1, Exocytosis inh 77.9*, MC4R barr agon 6.9 and Granule exo CP1 -6.3.
`O=C1NC(=O)c2cc([N+](=O)[O-])cc3cccc1c23` gave A1 inh 0.2, sPLA2-III inh 3.5, NTR1 agonist -0.5, MC4R antagonist -2.5, Exocytosis inh -8.6 and MC4R barr agon -0.6.
Screening CCOc1cc(CCNC(=O)c2cc3ccsc3n2C)ccc1OC returned sPLA2-III inh 0.9.
CN(C)CCn1c(=N)n(CC(O)c2ccc(Cl)c(Cl)c2)c2ccccc21 (stereo unspecified) was read as A1 inh -0.3, sPLA2-III inh 0.3, NTR1 agonist -0.7, MC4R antagonist 6.4, Exocytosis inh 84.6*, MC4R barr agon 2.8 and Granule exo CP1 -12.8.
For COc1ccc(CNC(=O)C2CCN(C(=O)c3csc(Nc4ccc(C)cc4)n3)CC2)cc1 the results were A1 inh -0.1, sPLA2-III inh -17.1, NTR1 agonist 7.5, MC4R antagonist 4.2, Exocytosis inh 57.7*, MC4R barr agon 2.4 and Granule exo CP1 -3.3.
For c1ccc(CNc2c3ccccc3nc3ccccc23)cc1 the results were A1 inh -0.5, sPLA2-III inh 3.3, NTR1 agonist 12.2, MC4R antagonist -11.1, Exocytosis inh 61.0*, MC4R barr agon -0.4 and Granule exo CP1 -4.0.

Assay outcomes from PubChem BioAssay.
